Activity calls are given as the source filed them. The calls are words filed in the database; no cut-off is given here.
Columns and labels:
Rattus norvegicus [1] = test: Antihypertensive activity in spontaneous hypersensitive […] rat model assessed as reduction of blood pressure at <5 to 10 mg/kg, po measured for 1 to 24 hrs; type: functional, organism-based; set-up: dose 10 mg/kg
How it was run: (§1)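 Spontaneously hypertensive rats (250-300 g), randomized into groups of 10. Compound suspended in 0.5% sodium carboxymethyl cellulose, oral dosing at 5 and 10 mg/kg; vehicle-only negative control and losartan 10 mg/kg positive control. Mean blood pressure recorded under sodium pentobarbital anesthesia (40 mg/kg, i.p.). Significance versus control at p < 0.05 or 0.01.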

Rattus norvegicus [2] = test: Antihypertensive activity in renal hypersensitive Sprague-Dawley rat model assessed as reduction of blood pressure at 5 to 10 mg/kg, po measured for 1 to 24 hrs; type: functional, organism-based
How it was run: (§2)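 Renal hypertension induced in Sprague-Dawley rats (250-350 g) by complete ligation of the left renal artery under sodium pentobarbital (40 mg/kg); rats with SBP above 160 mmHg used. Groups of 10. Compound suspended in 0.5% sodium carboxymethyl cellulose and given orally at 5 and 10 mg/kg; vehicle control and losartan 10 mg/kg. Mean blood pressure measured under pentobarbital (40 mg/kg, i.p.) anesthesia.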

[3] = Displacement of [125I]-angiotensin 2 from angiotensin AT1 receptor in VSMC of Sprague-Dawley rat thoracic aorta after 60 mins by gamma-counting; type: tissue-based
How it was run: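 VSMCs explant-cultured from SD rat thoracic aorta (collagenase digestion, DMEM + 15% FBS), passages 3-7. Cells incubated with 0.1 nM 125I-angiotensin II plus compound (final 1e-6 to 1e-12 M), 60 min, 37°C. Nonspecific binding defined with 1 µM AII. Cells washed with PBS, lysed in 0.1 M NaOH, gamma-counted. IC50 from regression of displacement curves; Ki = IC50/(1+[L]/Kd).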

Rattus norvegicus [4] = test: Antihypertensive activity in renal hypersensitive Sprague-Dawley rat model assessed as reduction of blood pressure at 10 mg/kg, po measured for 1 to 24 hrs; type: functional, organism-based; set-up: dose 10 mg/kg; how it was run: as §2
Rattus norvegicus [5] = test: Antihypertensive activity in spontaneous hypersensitive […] rat model assessed as reduction of blood pressure at 10 mg/kg, po measured for 1 to 24 hrs; type: functional; how it was run: as §1
Rattus norvegicus [6] = test: Antihypertensive activity in spontaneous hypersensitive […] rat model assessed as reduction of blood pressure at 10 mg/kg, po measured after 4 to 5 hrs; type: functional; how it was run: as §1
Rattus norvegicus [7] = test: Antihypertensive activity in spontaneous hypersensitive […] rat model assessed as reduction of blood pressure at 5 mg/kg, po measured after 4 to 5 hrs; type: functional; how it was run: as §1
Rattus norvegicus [8] = test: Antihypertensive activity in spontaneous hypersensitive […] rat model assessed as duration of reduction of blood pressure at 5 to 10 mg/kg, po; type: functional; details: dose mg/kg 5-10; how it was run: as §1

IC50 [3] | SMILES | Activity (Rattus norvegicus [1]) | Activity (Rattus norvegicus [2]) | Ki [3] | Activity (Rattus norvegicus [4]) | Activity (Rattus norvegicus [5]) | Activity (Rattus norvegicus [6]) | Activity (Rattus norvegicus [7]) | Time (Rattus norvegicus [8])
5.43 nM | CCCc1nc2cc([N+](=O)[O-])ccc2n1Cc1cccc2c1ccn2-c1ccccc1C(=O)O | inactive | inactive | 4.23 nM | – | – | – | – | –
3.54 nM | CCCCc1nc(Cl)c(CO)n1Cc1ccc(-c2ccccc2-c2nnn[nH]2)cc1 [LOSARTAN] | – | – | 2.53 nM | Active | 31 mmHg | – | – | –
4.12 nM | CCc1nc2cc([N+](=O)[O-])ccc2n1Cc1cccc2c1ccn2-c1ccccc1C(=O)O | – | – | 3.04 nM | Active | 30 mmHg | – | – | –
15.7 nM | CCCCCc1nc2cc([N+](=O)[O-])ccc2n1Cc1cccc2c1ccn2-c1ccccc1C(=O)O | inactive | inactive | 13.4 nM | – | – | – | – | –
3.32 nM | CCCc1nc2cc([N+](=O)[O-])ccc2n1Cc1ccc2c(ccn2-c2ccccc2C(=O)O)c1 | – | – | 2.22 nM | Active | 28 mmHg | – | – | –
1.03 nM | CCCCc1nc2cc([N+](=O)[O-])ccc2n1Cc1cccc2c1ccn2-c1ccccc1C(=O)O | – | Active | 0.97 nM | – | – | 41 mmHg | 30 mmHg | 24 h
5.11 nM | CCCCc1nc2cc([N+](=O)[O-])ccc2n1Cc1ccc2c(ccn2-c2ccccc2C(=O)O)c1 | – | – | 4.89 nM | Active | 32 mmHg | – | – | –
